The source of these data is ChEMBL document CHEMBL1137574, “Synthesis and structure-activity relationship for a novel class of potent and selective carbamate-based inhibitors of hormone selective lipase with acute in vivo antilipolytic effects” (J Med Chem, 2007).

In one series the target is Acetylcholinesterase (Homo sapiens, UniProt P22303). Description: Inhibition of acetylcholine esterase. Put shortly: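 Acetylcholinesterase activity measured with acetylthiocholine substrate. Inhibitor at six concentrations in 5-fold steps from a maximum of 100 µM, duplicate measurements averaged. IC50 from variable-slope sigmoidal dose-response fit.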
The next series addresses Cholinesterase (Homo sapiens, UniProt P06276). The series is described as follows: Inhibition of butyrylcholine esterase.
Another series addresses T1, Hormone-sensitive lipase (Homo sapiens, UniProt Q05469).
T1 sequence (Q05469 whole entry): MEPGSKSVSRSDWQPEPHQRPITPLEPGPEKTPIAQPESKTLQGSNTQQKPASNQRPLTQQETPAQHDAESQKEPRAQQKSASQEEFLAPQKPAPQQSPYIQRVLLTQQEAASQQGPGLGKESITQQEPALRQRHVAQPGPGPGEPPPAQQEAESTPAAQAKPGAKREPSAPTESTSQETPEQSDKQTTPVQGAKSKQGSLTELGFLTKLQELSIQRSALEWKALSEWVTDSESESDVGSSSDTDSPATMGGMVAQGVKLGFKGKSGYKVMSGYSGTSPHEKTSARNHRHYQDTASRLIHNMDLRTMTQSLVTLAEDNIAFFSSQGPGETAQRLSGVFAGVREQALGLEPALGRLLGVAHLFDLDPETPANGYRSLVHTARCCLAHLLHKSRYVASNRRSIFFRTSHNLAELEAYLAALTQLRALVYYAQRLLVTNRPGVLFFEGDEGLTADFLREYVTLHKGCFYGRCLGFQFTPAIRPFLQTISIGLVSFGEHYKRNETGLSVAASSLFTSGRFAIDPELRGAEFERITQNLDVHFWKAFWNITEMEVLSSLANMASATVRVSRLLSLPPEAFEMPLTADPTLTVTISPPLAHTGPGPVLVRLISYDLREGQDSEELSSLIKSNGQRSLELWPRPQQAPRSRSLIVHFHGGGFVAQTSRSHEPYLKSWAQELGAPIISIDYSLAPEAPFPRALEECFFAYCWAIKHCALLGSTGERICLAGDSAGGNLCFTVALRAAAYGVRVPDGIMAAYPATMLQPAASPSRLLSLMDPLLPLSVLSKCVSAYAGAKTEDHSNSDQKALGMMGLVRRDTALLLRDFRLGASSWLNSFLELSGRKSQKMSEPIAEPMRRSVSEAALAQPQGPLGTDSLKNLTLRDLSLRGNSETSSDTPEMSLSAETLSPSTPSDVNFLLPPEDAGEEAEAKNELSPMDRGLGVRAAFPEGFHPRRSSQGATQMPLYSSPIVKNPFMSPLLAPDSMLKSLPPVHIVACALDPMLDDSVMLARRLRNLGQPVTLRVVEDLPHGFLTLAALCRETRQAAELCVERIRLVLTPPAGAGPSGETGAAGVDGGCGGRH
The series is described as follows: Inhibition of recombinant human hormone-sensitive lipase.

Series [1] is described as follows: Clearance in Sprague-Dawley rat at 1.1 mg/kg, iv and 2.2 mg/kg, po. To be noted: in vivo. It is filed as ADME, organism-based. A digest of the protocol:
(§1)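 Rat PK study, one rat per time point. Dosed i.v. and p.o. by gavage in 10% hydroxypropyl cyclodextrin in phosphate buffer pH 7.0; one compound was given in 20% Tween 80 plus 5% glucose in phosphate buffer pH 7.0. Plasma was diluted 1:1 with 10% methanol and centrifuged, then quantified by turbulent-flow chromatography–MS/MS against plasma calibration curves spanning 10-3000 ng/mL.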

A short description of series [2]: Oral bioavailability in Sprague-Dawley rat at 2.2 mg/kg, po. It is filed as ADME, organism-based. The note with it: in vivo. Put shortly: as §1
A short description of series [3]: Cmax in Sprague-Dawley rat at 0.5 mg/kg, iv and 1 mg/kg, po. It is filed as ADME, organism-based. The note with it: in vivo. A digest of the protocol:
(§2)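 Male Sprague-Dawley rats, 12 weeks old, dosed by oral gavage and i.v. in 10% hydroxypropyl cyclodextrin in phosphate buffer pH 7.0, with one rat per time point. Plasma was diluted 1:1 in 10% methanol, centrifuged and quantified by turbulent-flow chromatography–tandem MS against plasma calibration curves (10-3000 ng/mL).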

Series [4] in a line: Oral bioavailability in Sprague-Dawley rat at 1 mg/kg, po. It is filed as ADME, organism-based. To be noted: in vivo. Put shortly:
as §2

Acetylcholinesterase, sequence (P22303 whole entry): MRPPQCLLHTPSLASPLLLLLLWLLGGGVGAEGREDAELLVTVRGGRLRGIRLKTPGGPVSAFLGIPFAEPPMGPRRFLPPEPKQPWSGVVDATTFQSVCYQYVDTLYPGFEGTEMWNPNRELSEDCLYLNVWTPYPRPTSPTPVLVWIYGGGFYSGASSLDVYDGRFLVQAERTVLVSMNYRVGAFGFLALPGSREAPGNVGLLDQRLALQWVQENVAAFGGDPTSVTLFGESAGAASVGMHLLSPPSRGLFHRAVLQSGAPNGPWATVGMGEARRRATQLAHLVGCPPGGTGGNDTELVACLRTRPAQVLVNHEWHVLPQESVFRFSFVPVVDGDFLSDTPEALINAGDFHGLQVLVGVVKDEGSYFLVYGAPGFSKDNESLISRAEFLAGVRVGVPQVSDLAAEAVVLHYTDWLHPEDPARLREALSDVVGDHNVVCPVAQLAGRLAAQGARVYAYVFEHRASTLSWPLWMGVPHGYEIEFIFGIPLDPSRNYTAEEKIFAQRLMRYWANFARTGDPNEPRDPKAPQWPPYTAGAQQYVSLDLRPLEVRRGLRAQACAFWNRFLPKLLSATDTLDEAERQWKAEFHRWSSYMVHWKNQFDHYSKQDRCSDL
Cholinesterase, sequence (P06276 whole entry): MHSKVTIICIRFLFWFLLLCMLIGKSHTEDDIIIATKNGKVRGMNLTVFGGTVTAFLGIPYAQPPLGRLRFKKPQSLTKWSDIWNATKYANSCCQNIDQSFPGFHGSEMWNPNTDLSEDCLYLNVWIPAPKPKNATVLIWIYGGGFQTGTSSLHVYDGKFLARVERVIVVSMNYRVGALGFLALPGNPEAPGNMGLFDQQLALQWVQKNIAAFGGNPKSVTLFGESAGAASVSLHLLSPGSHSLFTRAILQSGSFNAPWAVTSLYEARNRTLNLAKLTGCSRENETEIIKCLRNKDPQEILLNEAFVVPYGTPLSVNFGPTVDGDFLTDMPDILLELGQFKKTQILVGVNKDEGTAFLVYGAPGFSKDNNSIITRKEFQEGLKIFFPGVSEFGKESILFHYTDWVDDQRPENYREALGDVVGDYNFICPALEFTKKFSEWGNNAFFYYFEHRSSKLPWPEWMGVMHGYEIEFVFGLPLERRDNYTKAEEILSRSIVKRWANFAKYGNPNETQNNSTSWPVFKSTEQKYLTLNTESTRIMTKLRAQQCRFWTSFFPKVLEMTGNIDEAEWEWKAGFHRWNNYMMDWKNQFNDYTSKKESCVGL

The IC50 is the concentration that inhibits the measured activity by half. For the compound `O=C(Oc1ccc(Oc2ccc(C(F)(F)F)cn2)cc1)N1Cc2ccccc2C1`, the IC50 at Acetylcholinesterase and on Cholinesterase was over 50 µM each time.
As to `CC1CCCN(C(=O)Oc2ccc(Oc3ccc(C(F)(F)F)cn3)cc2)C1` (stereo not drawn), the half-maximal inhibitory concentration (IC50) against Acetylcholinesterase and at Cholinesterase was over 50 µM in each case.
Regarding `CN(C(=O)Oc1ccc(Oc2ccc(C(F)(F)F)cn2)cc1)c1ccc(Cl)cc1`, the half-inhibitory concentration (IC50) against Acetylcholinesterase and at Cholinesterase was over 50 µM each time.
As for `O=C(Oc1ccc(Oc2ccc(C(F)(F)F)cn2)cc1)N1CCc2ccccc2C1`, the concentration for half-maximal inhibition (IC50) at Acetylcholinesterase and at Cholinesterase was over 50 µM in each case.
On to `CN(C(=O)Oc1ccc(Oc2ccccc2)cc1)c1ccccc1`, for which the IC50 is over 5 µM on Hormone-sensitive lipase, over 50 µM against Acetylcholinesterase and over 50 µM on Cholinesterase.
With `CCN(C(=O)Oc1ccc(Oc2ccc(C(F)(F)F)cn2)cc1)c1ccccc1`, the IC50 at Hormone-sensitive lipase was over 5 µM.
For the compound `CN(C(=O)Oc1ccc(Oc2ccc(C(F)(F)F)cn2)cc1)c1ccccc1Cl`, the IC50 at Acetylcholinesterase and against Cholinesterase was over 50 µM throughout.
For `COc1ccccc1N(C)C(=O)Oc1ccc(Oc2ccc(C(F)(F)F)cn2)cc1`, the IC50 on Acetylcholinesterase and at Cholinesterase was over 50 µM in each case.
In the case of `Cc1ccc(N(C)C(=O)Oc2ccc(Oc3ccc(C(F)(F)F)cn3)cc2)cc1`, the IC50 on Acetylcholinesterase and against Cholinesterase was over 50 µM in each case.
On to `CN(Cc1ccccc1)C(=O)Oc1ccc(Oc2ccc(C(F)(F)F)cn2)cc1`, for which the IC50 at Acetylcholinesterase and at Cholinesterase was over 50 µM throughout.
In general, bioavailability refers to dose-corrected exposure relative to a reference, in per cent. Higher therefore signals much systemic uptake. `CN(C(=O)Oc1ccc(Oc2ccc(C(F)(F)F)cn2)cc1)c1ccccc1`: the IC50 on Acetylcholinesterase and at Cholinesterase was over 50 µM throughout. This compound also returned a clearance in series [1] of 61 mL/min/kg. Further, the bioavailability in series [2] is 16%.
Take `CN(C(=O)Oc1ccc(Nc2ccc(C(F)(F)F)cn2)cc1)c1ccccc1`: the IC50 against Acetylcholinesterase and against Cholinesterase was over 50 µM each time.
Turning to `CN(C(=O)Oc1ccc(Oc2ccc(C(F)(F)F)cn2)cc1)C(C)(C)C`, the IC50 on Hormone-sensitive lipase is over 5 µM; against Acetylcholinesterase, over 50 µM; on Cholinesterase it was over 50 µM.
Turning to `O=C(c1ccccc1)C1CCN(C(=O)Oc2ccc(Oc3ccc(C(F)(F)F)cn3)cc2)CC1`, the IC50 against Cholinesterase is over 50 µM.
On to `CN(C(=O)Oc1ccc(Oc2ncc(Cl)cc2Cl)cc1)c1ccccc1`, for which the IC50 on Acetylcholinesterase and against Cholinesterase was over 50 µM each time.
On to `O=C(Oc1ccc(Oc2ncc(Cl)cc2Cl)cc1)N1CCCC1`, for which the IC50 on Acetylcholinesterase and on Cholinesterase was over 50 µM throughout.
Consider `CN(C(=O)Oc1ccc(Oc2ccc(C(F)(F)F)cn2)cc1)C1CCCCC1`, for which the IC50 on Hormone-sensitive lipase was over 5 µM; at Acetylcholinesterase, over 50 µM; at Cholinesterase it was over 50 µM.
For `Cc1cccc(N(C)C(=O)Oc2ccc(Oc3ccc(C(F)(F)F)cn3)cc2)c1`, the IC50 against Acetylcholinesterase and against Cholinesterase was over 50 µM each time.
Turning to `Cc1ccccc1N(C)C(=O)Oc1ccc(Oc2ccc(C(F)(F)F)cn2)cc1`, the 50% inhibitory concentration (IC50) at Acetylcholinesterase and at Cholinesterase was over 50 µM each time.
With `CC1CCN(C(=O)Oc2ccc(Oc3ccc(C(F)(F)F)cn3)cc2)CC1`, the IC50 against Acetylcholinesterase and against Cholinesterase was over 50 µM throughout.
As a reminder, the Cmax is the highest concentration seen after dosing. `O=C(Oc1ccc(Oc2ccc(C(F)(F)F)cn2)cc1)N1CCOCC1`: the IC50 at Acetylcholinesterase and at Cholinesterase was over 50 µM in each case. For the same compound, in series [3], the peak level (Cmax) was 21 ng/mL. The same compound gave a bioavailability in series [4] of 12%.
`CN(C(=O)Oc1ccc(Oc2c(Cl)cncc2Cl)cc1)c1ccccc1`: the IC50 against Acetylcholinesterase and against Cholinesterase was over 50 µM in each case.
`CC(C)N(C)C(=O)Oc1ccc(Oc2ccc(C(F)(F)F)cn2)cc1`: the IC50 at Hormone-sensitive lipase was over 5 µM; on Acetylcholinesterase, over 50 µM; at Cholinesterase it was over 50 µM.
On to `O=C(Oc1ccc(Oc2ncc(Cl)cc2Cl)cc1)N1CCOCC1`, for which the IC50 on Acetylcholinesterase and against Cholinesterase was over 50 µM each time.
As to `O=C(Oc1ccc(Oc2ccc(C(F)(F)F)cn2)cc1)N1CCc2ccccc21`, the IC50 on Hormone-sensitive lipase was over 3 µM; against Acetylcholinesterase, over 50 µM; against Cholinesterase it was over 50 µM.
Consider `O=C(Oc1ccc(Oc2ccc(C(F)(F)F)cn2)cc1)N1CCCC1`, for which the IC50 against Acetylcholinesterase and at Cholinesterase was over 50 µM throughout.
`CN(C(=O)Oc1ccc(Oc2ncc(C(F)(F)F)cc2Cl)cc1)c1ccccc1`: the IC50 against Acetylcholinesterase and against Cholinesterase was over 50 µM each time.
In the case of `O=C(Oc1ccc(Oc2ccc(C(F)(F)F)cn2)cc1)N1CCCCC1`, the IC50 against Acetylcholinesterase was over 50 µM; at Cholinesterase, 8.2 µM.
The like results for `CN(C(=O)Oc1ccc(Oc2ccc(C(F)(F)F)cn2)cc1)c1cccc(Cl)c1` were, in that order, over 50 µM and over 50 µM.
`O=C(Oc1ccc(Oc2ccc(C(F)(F)F)cn2)cc1)N1CCC(Cc2ccccc2)CC1`: the IC50 against Cholinesterase was over 50 µM.
As for `CN(C(=O)Oc1ccc(Oc2ccc(Cl)cn2)cc1)c1ccccc1`, the half-inhibitory concentration (IC50) on Acetylcholinesterase and at Cholinesterase was over 50 µM throughout.
With `CC1CN(C(=O)Oc2ccc(Oc3ccc(C(F)(F)F)cn3)cc2)CC(C)O1` (stereo not drawn), the IC50 at Acetylcholinesterase and on Cholinesterase was over 50 µM each time.
As for `CC1CCCCN1C(=O)Oc1ccc(Oc2ccc(C(F)(F)F)cn2)cc1` (stereo not drawn), the values for the IC50 at Hormone-sensitive lipase, against Acetylcholinesterase and against Cholinesterase were over 5 µM, over 50 µM and over 50 µM, respectively.
Consider `CN(C)C(=O)Oc1ccc(Oc2ncc(Cl)cc2Cl)cc1`, for which the IC50 on Hormone-sensitive lipase, against Acetylcholinesterase and on Cholinesterase was over 50 µM each time.
Regarding `O=C(Oc1ccc(Oc2ccc(C(F)(F)F)cn2)cc1)N1CCCc2ccc(C(F)(F)F)cc21`, the IC50 is over 5 µM at Hormone-sensitive lipase, over 50 µM at Acetylcholinesterase and over 50 µM at Cholinesterase.
Regarding `COc1ccc(N(C)C(=O)Oc2ccc(Oc3ccc(C(F)(F)F)cn3)cc2)cc1`, the IC50 on Acetylcholinesterase and on Cholinesterase was over 50 µM in each case.
Take `CCCCNC(=O)Oc1ccc(Oc2ncc(Cl)cc2Cl)cc1`: the IC50 against Acetylcholinesterase was over 50 µM; against Cholinesterase it was 19 µM.
